{"source": "ChEMBL document CHEMBL1121653", "about": "“Potential pancreatic imaging agents. Tellurium-123m labeled DL-alpha-amino-gamma-(phenyltelluro)butyric acid” (J Med Chem, 1981)", "key": {"[1]": {"test_system": "Rattus norvegicus", "assay": "Compound was evaluated for the distribution of radioactivity in female rat pancreas at time interval 4 hours following intravenous administration of [123mTe]- Labeled-DL-cu-Amino-r-( phenyltel1uro) butyric Acid, expressed as mean dose per gram of tiss", "format": "ADME, organism-based", "settings": "in vivo", "how_it_was_run": "(§1)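 Female Fischer 344 rats, 10–12 weeks old (180–210 g), fed ad libitum, given the 123mTe-labeled amino acid through a lateral tail vein under ether anesthesia. The basic solution was neutralized to pH ~8 with 1 N HCl and filtered (0.22 μm) before injection. Rats were decapitated at 30 min, 60 min, 4 h or 24 h. Organs were rinsed in saline and weighed, and radioactivity was counted on a Ge(Li) analyzer. Values are %dose/g, mean ± SD of 3 rats.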"}, "[2]": {"test_system": "Rattus norvegicus", "assay": "Compound was evaluated for the distribution of radioactivity in female rat kidneys at time interval 60 minutes following intravenous administration of [123mTe]- Labeled-DL-cu-Amino-r-( phenyltel1uro) butyric Acid, expressed as mean dose per gram of ti", "format": "ADME, organism-based, Kidney", "settings": "in vivo, 1 h", "how_it_was_run": "as §1"}, "[3]": {"test_system": "Rattus norvegicus", "assay": "Compound was evaluated for the distribution of radioactivity in female rat blood at time interval 30 minutes following intravenous administration of [123mTe]- Labeled-DL-cu-Amino-r-( phenyltel1uro) butyric Acid, expressed as mean dose per gram of tiss", "format": "ADME, organism-based", "settings": "in vivo, 0.5 h", "how_it_was_run": "as §1"}, "[4]": {"test_system": "Rattus norvegicus", "assay": "Compound was evaluated for the distribution of radioactivity in female rat kidneys at time interval 24 hours following intravenous administration of [123mTe]- Labeled-DL-cu-Amino-r-( phenyltel1uro) butyric Acid, expressed as mean dose per gram of tiss", "format": "ADME, organism-based, Kidney", "settings": "in vivo", "how_it_was_run": "as §1"}, "[5]": {"test_system": "Rattus norvegicus", "assay": "Compound was evaluated for the distribution of radioactivity in female rat pancreas at time interval 60 minutes following intravenous administration of [123mTe]- Labeled-DL-cu-Amino-r-( phenyltel1uro) butyric Acid, expressed as mean dose per gram of t", "format": "ADME, organism-based", "settings": "in vivo, 1 h", "how_it_was_run": "as §1"}, "[6]": {"test_system": "Rattus norvegicus", "assay": "Compound was evaluated for the distribution of radioactivity in female rat blood at time interval 60 minutes following intravenous administration of [123mTe]- Labeled-DL-cu-Amino-r-( phenyltel1uro) butyric Acid, expressed as mean dose per gram of tiss", "format": "ADME, organism-based", "settings": "in vivo, 1 h", "how_it_was_run": "as §1"}, "[7]": {"test_system": "Rattus norvegicus", "assay": "Compound was evaluated for the distribution of radioactivity in female rat kidneys at time interval 4 hours following intravenous administration of [123mTe]- Labeled-DL-cu-Amino-r-( phenyltel1uro) butyric Acid, expressed as mean dose per gram of tissu", "format": "ADME, organism-based, Kidney", "settings": "in vivo", "how_it_was_run": "as §1"}, "[8]": {"test_system": "Rattus norvegicus", "assay": "Compound was evaluated for the distribution of radioactivity in female rat pancreas at time interval 24 hours following intravenous administration of [123mTe]- Labeled-DL-cu-Amino-r-( phenyltel1uro) butyric Acid, expressed as mean dose per gram of tissue", "format": "ADME, organism-based", "settings": "in vivo", "how_it_was_run": "as §1"}, "[9]": {"test_system": "Rattus norvegicus", "assay": "Compound was evaluated for the distribution of radioactivity in female rat blood at time interval 4 hours following intravenous administration of [123mTe]- Labeled-DL-cu-Amino-r-( phenyltel1uro) butyric Acid, expressed as mean dose per gram of tissue", "format": "ADME, organism-based", "settings": "in vivo", "how_it_was_run": "as §1"}, "[10]": {"test_system": "Rattus norvegicus", "assay": "Compound was evaluated for the distribution of radioactivity in female rat liver at time interval 24 hours following intravenous administration of [123mTe]- Labeled-DL-cu-Amino-r-( phenyltel1uro) butyric Acid, expressed as mean dose per gram of tissue", "format": "ADME, organism-based", "settings": "in vivo", "how_it_was_run": "as §1"}, "[11]": {"test_system": "Rattus norvegicus", "assay": "Compound was evaluated for the distribution of radioactivity in female rat spleene at time interval 24 hours following intravenous administration of [123mTe]- Labeled-DL-cu-Amino-r-( phenyltel1uro) butyric Acid, expressed as mean dose per gram of tiss", "format": "ADME, organism-based, Spleen", "settings": "in vivo", "how_it_was_run": "as §1"}, "[12]": {"test_system": "Rattus norvegicus", "assay": "Compound was evaluated for the distribution of radioactivity in female rat liver at time interval 30 minutes following intravenous administration of [123mTe]- Labeled-DL-cu-Amino-r-( phenyltel1uro) butyric Acid, expressed as mean dose per gram of tiss", "format": "ADME, organism-based", "settings": "in vivo, 0.5 h", "how_it_was_run": "as §1"}, "[13]": {"test_system": "Rattus norvegicus", "assay": "Compound was evaluated for the distribution of radioactivity in female rat kidneys at time interval 30 minutes following intravenous administration in kidneys of [123mTe]- Labeled-DL-cu-Amino-r-( phenyltel1uro) butyric Acid, expressed as mean dose per", "format": "ADME, organism-based, Kidney", "settings": "in vivo, 0.5 h", "how_it_was_run": "as §1"}, "[14]": {"test_system": "Rattus norvegicus", "assay": "Compound was evaluated for the distribution of radioactivity in female rat liver at time interval 60 minutes following intravenous administration of [123mTe]- Labeled-DL-cu-Amino-r-( phenyltel1uro) butyric Acid, expressed as mean dose per gram of tiss", "format": "ADME, organism-based", "settings": "in vivo, 1 h", "how_it_was_run": "as §1"}, "[15]": {"test_system": "Rattus norvegicus", "assay": "Compound was evaluated for the distribution of radioactivity in female rat pancreas at time interval 30 minutes following intravenous administration of [123mTe]- Labeled-DL-cu-Amino-r-( phenyltel1uro) butyric Acid, expressed as mean dose per gram of t", "format": "ADME, organism-based", "settings": "in vivo, 0.5 h", "how_it_was_run": "as §1"}, "[16]": {"test_system": "Rattus norvegicus", "assay": "Compound was evaluated for the distribution of radioactivity in female rat blood at time interval 24 hours following intravenous administration of [123mTe]- Labeled-DL-cu-Amino-r-( phenyltel1uro) butyric Acid, expressed as mean dose per gram of tissue", "format": "ADME, organism-based", "settings": "in vivo", "how_it_was_run": "as §1"}, "[17]": {"test_system": "Rattus norvegicus", "assay": "Compound was evaluated for the distribution of radioactivity in female rat liver at time interval 4 hours following intravenous administration of [123mTe]- Labeled-DL-cu-Amino-r-( phenyltel1uro) butyric Acid, expressed as mean dose per gram of tissue", "format": "ADME, organism-based", "settings": "in vivo", "how_it_was_run": "as §1"}, "[18]": {"test_system": "Rattus norvegicus", "assay": "Compound was evaluated for the distribution of radioactivity in female rat spleen at time interval 60 minutes following intravenous administration of [123mTe]- Labeled-DL-cu-Amino-r-( phenyltel1uro) butyric Acid, expressed as mean dose per gram of tis", "format": "ADME, organism-based", "settings": "in vivo, 1 h", "how_it_was_run": "as §1"}, "[19]": {"test_system": "Rattus norvegicus", "assay": "Compound was evaluated for the distribution of radioactivity in female rat spleen at time interval 4 hours following intravenous administration of [123mTe]- Labeled-DL-cu-Amino-r-( phenyltel1uro) butyric Acid, expressed as mean dose per gram of tissue", "format": "ADME, organism-based", "settings": "in vivo", "how_it_was_run": "as §1"}, "[20]": {"test_system": "Rattus norvegicus", "assay": "Compound was evaluated for the distribution of radioactivity in female rat spleen at time interval 30 minutes following intravenous administration of [123mTe]- Labeled-DL-cu-Amino-r-( phenyltel1uro) butyric Acid, expressed as mean dose per gram of tis", "format": "ADME, organism-based", "settings": "in vivo, 0.5 h", "how_it_was_run": "as §1"}}, "data": [{"smiles": "NC(CC[Te]c1ccccc1)C(=O)O", "note": "(stereo not given)", "values": [{"measurement": "Dose", "setting": "[1]", "value": 0.434, "unit": "%"}, {"measurement": "Dose", "setting": "[2]", "value": 2.628, "unit": "%"}, {"measurement": "Dose", "setting": "[3]", "value": 0.208, "unit": "%"}, {"measurement": "Dose", "setting": "[4]", "value": 1.489, "unit": "%"}, {"measurement": "Dose", "setting": "[5]", "value": 0.654, "unit": "%"}, {"measurement": "Dose", "setting": "[6]", "value": 0.497, "unit": "%"}, {"measurement": "Dose", "setting": "[7]", "value": 2.169, "unit": "%"}, {"measurement": "Dose", "setting": "[8]", "value": 0.334, "unit": "%"}, {"measurement": "Dose", "setting": "[9]", "value": 0.451, "unit": "%"}, {"measurement": "Dose", "setting": "[10]", "value": 2.139, "unit": "%"}, {"measurement": "Dose", "setting": "[11]", "value": 0.28, "unit": "%"}, {"measurement": "Dose", "setting": "[12]", "value": 0.32, "unit": "%"}, {"measurement": "Dose", "setting": "[13]", "value": 1.019, "unit": "%"}, {"measurement": "Dose", "setting": "[14]", "value": 0.534, "unit": "%"}, {"measurement": "Dose", "setting": "[15]", "value": 0.206, "unit": "%"}, {"measurement": "Dose", "setting": "[16]", "value": 0.485, "unit": "%"}, {"measurement": "Dose", "setting": "[17]", "value": 1.046, "unit": "%"}, {"measurement": "Dose", "setting": "[18]", "value": 0.238, "unit": "%"}, {"measurement": "Dose", "setting": "[19]", "value": 0.234, "unit": "%"}, {"measurement": "Dose", "setting": "[20]", "value": 0.129, "unit": "%"}]}]}
